Published values pooled from the literature.
Protocols differ between the studies behind these lines.
Target: Serine/threonine-protein kinase PAK 1 (PAK1, Homo sapiens, UniProt Q13153)

`CCOCCn1cc(C(=O)Nc2ccc(-n3nc(-c4cccnc4)cc3C(F)(F)F)cn2)ccc1=O` gave a remaining binding of 96% (cell-free assay, competition with immobilised ligand; 1 µM).
The inhibition of `O=C(CSc1nc2nccnc2c(=O)n1CCc1ccccc1)Nc1nccs1` is reported as 19% (enzyme activity, inhibitor; 10 µM).
With `CC/C(=N\NC(=O)NCc1cccc(O)c1)c1ccc(O)c(C)c1O` the inhibition was -6.4% (enzyme activity, inhibitor; 0.1 µM).
`O=C(Nc1cnn(-c2csc(C(=O)NC3COC3)c2)c1)Nc1ccccc1Cl` has a remaining activity of 106% (enzyme activity, inhibitor; 5 µM).
With `CC(C)(C)c1nc2c(s1)c1nc(N)ncc1c1ccc(NS(=O)(=O)c3c(F)cccc3F)c(F)c12` the remaining activity was 93% (enzyme activity, inhibitor, radiometric; 1 µM).
For `COc1cc2ncnc(Nc3ccc(Oc4ccccc4)cc3C)c2cc1OC`, the inhibition was 4% (enzyme activity, inhibitor; 1 µM).
`Cc1ccc(C(=O)NCc2ccsc2)cc1C#Cc1cn(C(C)C)c2ncnc(N)c12` has an activity vs control of 82% (enzyme activity, inhibitor; 1 µM).
With `COc1ccc2c(c1)O[C@@H](c1ccc(OC)c(OC)c1)C[C@H]2NC(=O)C1(c2ccc3c(c2)OC(F)(F)O3)CC1` the remaining binding was 89% (cell-free assay, competition with immobilised ligand; 1 µM).
For `C=CC(=O)Nc1cc(Nc2nccc(Nc3cc(Cl)c(F)cc3C(C)(C)O)n2)c(OC)cc1N1CC[C@@H](N(C)C)C1`, the inhibition was -9% (enzyme activity, inhibitor; 1 µM).
`N#CCCc1ccc2c(c1)-c1[nH]c3ccc([N+](=O)[O-])cc3c1CC(=O)N2` gave a remaining signal of 52.1% (cell-free assay; 0.5 µM).
`Cc1sc(C(=O)NC2COC2)cc1-n1cc(NC(=O)Nc2c(F)cccc2Cl)cn1` has a remaining activity of 104% (enzyme activity, inhibitor; 10 µM).
For `CC(=O)C1=C(C)N(c2cccc(C(F)(F)F)c2)C(=O)N[C@@H]1c1ccc(C#N)nc1`, the remaining binding was 91.2% (cell-free assay, competition with immobilised ligand; 1 µM).
With `COc1cc2ncnc(Nc3ccc(F)c(Cl)c3)c2cc1OCCCN1CCOCC1` the remaining signal was 104% (cell-free assay; 0.5 µM).
For `CS(=O)(=O)N1CCCC(NC(=O)[C@H](CCC2CCCCC2)NC(=O)c2ccc(CNC(=O)c3cnc4ccccn34)cc2)C1` (some centres unmarked), the remaining binding was 82% (cell-free assay, competition with immobilised ligand; 0.1 µM).
`Cc1cnc(NC2CCOCC2)nc1-n1cnc(C(=O)NC(CN)c2cc(F)cc(Cl)c2)c1` (centres unmarked) gave a remaining activity of 51% (enzyme activity, inhibitor, radiometric; 1 µM).
`CN(C)C1CCN(CC#Cc2nn(C3CCCC3)c3nc(NCc4ccccc4)ncc23)C1` (centres unmarked) gave an inhibition of 1% (enzyme activity, inhibitor, FRET; 10 µM).
`CCOC(=O)c1cc2cc(-c3cc(C(=O)NCc4ccc(C(=O)O)cc4)nn3C)ccc2[nH]1` has a remaining binding of 92% (cell-free assay, competition with immobilised ligand; 0.1 µM).
The remaining signal of `Oc1ccc(-c2nc(-c3ccncc3)c(-c3ccc(F)cc3)[nH]2)cc1` is reported as 97.3% (cell-free assay; 0.5 µM).
The remaining binding of `Cc1c(C(=O)O)cc(-c2ccc(C3CCNCC3)cc2)c2ccc(-c3ccc(C(F)(F)F)cc3)cc12` is reported as 100% (cell-free assay, competition with immobilised ligand; 1 µM).
The remaining signal of `Cc1ccc(NC(=O)c2ccc(C)c(C(F)(F)F)c2)cc1C#Cc1nn(C2CCC(O)CC2)c2ncnc(N)c12` (centres unmarked) is reported as 87% (cell-free assay; 10 µM).
